According to ChEMBL document CHEMBL1134395, “Angular methoxy-substituted furo- and pyranoquinolinones as blockers of the voltage-gated potassium channel Kv1.3” (J Med Chem, 2001):
“And” between values parts separate entries of the source, which are not always exact repeats. Equal values may be shown once.

Experiments:
[1] = target: Potassium voltage-gated channel subfamily A member 3 (Mus musculus) (UniProt P16390); test: Blockade of peak steady-state K+ currents of Kv1.3 channels in mouse fibroblasts L929 at 25 uM; assay type: functional
Outline: (§1)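 Whole-cell patch clamp at room temperature on L929 fibroblasts stably transfected with mKv1.3, grown in DMEM with 10% FCS and 300 µg/mL G418. Bath: 160 mM NaCl, 4.5 KCl, 2.0 CaCl2, 1.0 MgCl2, 5 HEPES, pH 7.4, with 5% DMSO. Pipette: 120 KF, 20 KCl, 10 HEPES, 10 EGTA, pH 7.2. Holding −80 mV, 200 ms pulses to 40 mV; peak steady-state current normalized to control bath; mean of ≥3 cells.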

[2] = tested on: N1E-115; assay type: functional, Mus musculus; conditions: at 50 µM
[3] = tested on: N1E-115; test: Blockade of peak steady-state Na+ currents of neuroblastoma cells N1E-115 at 25 uM; assay type: functional, Mus musculus
Outline: (§2)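 Same N1E-115 whole-cell recordings and solutions (holding −80 mV, room temperature, 5% DMSO). Peak Na+ current is taken at pulses to 0 mV and normalized to the current in control bathing medium. Reported as mean of at least three experiments.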

[4] = tested on: N1E-115; assay type: functional, Mus musculus; conditions: at 50 µM; remark: listed apart in the source
[5] = target: Potassium voltage-gated channel subfamily A member 3 (Mus musculus) (UniProt P16390); conditions: at 50 µM
[6] = tested on: N1E-115; test: Blockade of peak steady-state K+ currents of neuroblastoma cells N1E-115 at 25 uM; assay type: functional, Mus musculus
Outline: (§3)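 Whole-cell patch clamp at room temperature on N1E-115 neuroblastoma cells, grown in DMEM with 10% FCS. Bath: 125 mM NaCl, 5.5 KCl, 1.5 CaCl2, 2.0 MgCl2, 25 glucose, 5 HEPES, pH 7.4, with 5% DMSO. Pipette: 120 KF, 10 KCl, 10 NaCl, 10 HEPES, 10 EGTA, pH 7.2. Holding −80 mV, 100 ms pulses to 40 mV; peak steady-state K+ current normalized to control bath; mean of ≥3 cells.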

[7] = tested on: N1E-115; test: Inhibition of N1E-115 cells Kv channels; assay type: functional, cell-based; conditions: Mus musculus
Outline: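 Whole-cell patch clamp on N1E-115 cells. Holding −80 mV, steps to 40 mV; room temperature, bath with 5% DMSO. Peak K+ block is measured at several concentrations, and a modified Hill equation is fitted to give the half-blocking concentration, reported ± SEM.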

[8] = target: T1, Potassium voltage-gated channel subfamily A member 3 (Mus musculus, UniProt P16390); test: Blockade of peak steady-state K+ currents of voltage-gated potassium channel subunit Kv1.3 in mouse fibroblasts L929 at 50 uM; assay type: functional; conditions: in the assay text read “at different concentrations” for “at 50 uM”; outline: as §1
[9] = tested on: N1E-115; test: Blockade of peak steady-state Na+ currents of neuroblastoma cells N1E-115 at 100 uM; assay type: functional, Mus musculus; outline: as §2
[10] = target: Potassium voltage-gated channel subfamily A member 3 (Mus musculus) (UniProt P16390); test: Blockade of peak steady-state K+ currents of voltage-gated potassium channel subunit Kv1.3 expressed in mouse fibroblasts L929 at 50 uM; assay type: functional; outline: as §1
[11] = tested on: N1E-115; test: Blockade of peak steady-state K+ currents of neuroblastoma cells N1E-115 at 100 uM; assay type: functional, Mus musculus; outline: as §3
[12] = target: Potassium voltage-gated channel subfamily A member 3 (Mus musculus) (UniProt P16390); test: Blockade of peak steady-state K+ currents of Kv1.3 channels in mice fibroblasts L929 at 50 uM; assay type: functional; outline: as §1
[13] = target: Potassium voltage-gated channel subfamily A member 3 (Mus musculus) (UniProt P16390); test: Blockade of peak steady-state K+ currents of Kv1.3 channels in mice fibroblasts L929 at 25 uM; assay type: functional; outline: as §1
[14] = tested on: N1E-115; test: Blockade of peak steady-state Na+ currents of neuroblastoma cells N1E-115 at 50 uM; assay type: functional, Mus musculus; outline: as §2
[15] = target: T1, Potassium voltage-gated channel subfamily A member 3; test: Inhibition of voltage-gated potassium channel subunit Kv1.3 expressed in L929 cells; assay type: functional, cell-based
Outline: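 Whole-cell patch clamp on mKv1.3-transfected L929 cells. Holding −80 mV, 200 ms steps to 40 mV; room temperature, bath with 5% DMSO. Peak K+ block is measured at several concentrations, and a modified Hill equation is fitted to give the half-blocking concentration, reported ± SEM.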

T1 sequence (P16390 whole entry): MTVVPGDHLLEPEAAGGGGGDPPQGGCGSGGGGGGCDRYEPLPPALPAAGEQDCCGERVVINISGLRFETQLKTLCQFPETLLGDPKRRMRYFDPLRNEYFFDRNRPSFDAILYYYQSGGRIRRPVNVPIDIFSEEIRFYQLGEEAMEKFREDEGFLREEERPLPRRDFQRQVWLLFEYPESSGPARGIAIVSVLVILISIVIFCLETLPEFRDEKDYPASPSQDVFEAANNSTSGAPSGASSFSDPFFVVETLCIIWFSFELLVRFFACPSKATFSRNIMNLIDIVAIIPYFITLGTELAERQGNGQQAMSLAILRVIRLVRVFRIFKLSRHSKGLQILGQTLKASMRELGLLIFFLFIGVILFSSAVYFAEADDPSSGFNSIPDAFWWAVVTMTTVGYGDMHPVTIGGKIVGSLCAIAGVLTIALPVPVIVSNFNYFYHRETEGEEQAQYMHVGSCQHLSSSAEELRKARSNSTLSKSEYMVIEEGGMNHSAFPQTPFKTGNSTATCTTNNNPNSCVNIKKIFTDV
Chain of Potassium voltage-gated channel subfamily A member 3 (Mus musculus) (P16390 whole entry): as above

Q: Which results are given for Cn1c(=O)c2c(c3cc([N+](=O)[O-])ccc31)OC(C)(C)CC2?
A: BK [1]: 7%; BK [2]: 14%; BNa [3]: 0%

Q: What does the source list for COc1ccc2c(OC)c3ccoc3nc2c1OC [SKIMMIANINE]?
A: BNa [4]: 6%; BK [2]: 20%; BK [5]: 13%

Q: With Cn1c2c(c(=O)c3ccccc31)CC(C(C)(C)O)O2 (configuration not stated) as the molecule, how does the BNa [4] read?
A: The BNa was 0%.

Q: What about the BK [2] of the same molecule?
A: Its BK is 0%.

Q: What about the BK [5] of the same molecule?
A: Its BK is 1%.

Q: Which BNa [4] does the source give for CC1(C)CCc2c(O)nc3ccccc3c2O1 here?
A: The BNa was 3%.

Q: And the BK [2]?
A: Its BK is 37%.

Q: What about the BK [5] of the same molecule?
A: Its BK is 15%.

Q: Which BNa [4] does the source give for CC1(C)CCc2c(O)nc3ccc([N+](=O)[O-])cc3c2O1 here?
A: Its BNa is 8%.

Q: And the BK [2]?
A: Its BK is 23%.

Q: What does the source list for Cn1c2c(c(=O)c3ccccc31)CC(O)C(C)(C)O2 (configuration not stated)?
A: BNa [4]: 0%; BK [2]: 0%

Q: How did the BK [1] turn out when COc1ccc2c(c1)c(=O)c1c(n2C)OC(C(C)(C)O)C1 (configuration not stated) was run?
A: The BK was 1%.

Q: What about the BK [2] of the same molecule?
A: Its BK is 0%.

Q: What about the BNa [3] of the same molecule?
A: The BNa was 0%.

Q: COc1ccc2c(c1)c1oc(C(C)C)cc1c(=O)n2C was tested. Which BK [1] did it give?
A: Its BK is 98%.

Q: And the BNa [4]?
A: Its BNa is 11%.

Q: And the BK [6]?
A: The BK was 32%.

Q: What about the BK [2] of the same molecule?
A: The BK was 57%.

Q: And the BNa [3]?
A: The BNa was 5%.

Q: And the IC50 [7]?
A: The IC50 was 38 µM.

Q: And the IC50 [8]?
A: The IC50 was 5 µM.

Q: And the BK [5]?
A: Its BK is 98%.

Q: Which results are given for CC(C)c1cc2c(=O)c3ccccc3n(C)c2o1?
A: BNa [4]: 0%; BK [2]: 15%; BK [5]: 23%

Q: How did the BK [2] turn out when Cn1c2c(c(=O)c3cc(O)ccc31)CC(C(C)(C)O)O2 (configuration not stated) was run?
A: The BK was 7%.

Q: And the BNa [9]?
A: The BNa was 13%.

Q: Which BNa [4] does the source give for Cn1c(=O)c2c(c3cc([N+](=O)[O-])ccc31)OC(C(C)(C)O)C2 (configuration not stated) here?
A: The BNa was 0%.

Q: And the BK [2]?
A: Its BK is 4%.

Q: Which results are given for CC1(C)Oc2nc3ccccc3c(O)c2CC1O (configuration not stated)?
A: BK [2]: 0%; BNa [9]: 0%

Q: Cn1c(=O)c2c(c3ccccc31)OC(C(C)(C)O)C2 (configuration not stated) was tested. Which BK [1] did it give?
A: The BK was 3%.

Q: And the BK [2]?
A: Its BK is 4%.

Q: And the BNa [3]?
A: Its BNa is 0%.

Q: Which BNa [4] does the source give for COc1ccc2c(c1)c(=O)c1c(n2C)OC(C)(C)C(O)C1 (configuration not stated) here?
A: Its BNa is 3%.

Q: What about the BK [2] of the same molecule?
A: The BK was 6%.

Q: Which results are given for CC1(C)CCc2c(nc3ccccc3c2O)O1?
A: BNa [4]: -18%; BK [2]: 6%; BK [5]: 7%

Q: With CC(C)c1cc2c(=O)n(C)c3ccccc3c2o1 as the molecule, how does the BK [1] read?
A: Its BK is 44%.

Q: And the BNa [4]?
A: Its BNa is 11%.

Q: What about the BK [6] of the same molecule?
A: Its BK is 25%.

Q: And the BK [2]?
A: The BK was 42%.

Q: What about the BNa [3] of the same molecule?
A: The BNa was 0%.

Q: And the BK [5]?
A: Its BK is 70%.

Q: CC1(C)Oc2nc3ccc(Br)cc3c(O)c2CC1Br (configuration not stated) was tested. Which BNa [4] did it give?
A: The BNa was 1%.

Q: What about the BK [2] of the same molecule?
A: The BK was 32%.

Q: And the BK [10]?
A: Its BK is 35%.

Q: How did the IC50 [8] turn out when COc1ccc(CCCN2CCC(COC(c3ccccc3)c3ccccc3)CC2)cc1 was run?
A: The IC50 was 0.28 µM.

Q: Cn1c2c(c(=O)c3cc(O)ccc31)CC(O)C(C)(C)O2 (configuration not stated) was tested. Which BK [2] did it give?
A: The BK was 0%.

Q: And the BNa [9]?
A: The BNa was 3%.

Q: COc1c2ccccc2nc2occc12 [DICTAMNINE] was tested. Which BNa [4] did it give?
A: Its BNa is 0%.

Q: What about the BK [2] of the same molecule?
A: Its BK is 31%.

Q: And the BK [5]?
A: Its BK is 23%.

Q: For COc1ccc2c(c1)c1c(c(=O)n2C)CC(O)C(C)(C)O1 (configuration not stated), which BNa [4] is on record?
A: The BNa was 2%.

Q: What about the BK [2] of the same molecule?
A: The BK was 21%.

Q: What about the BK [5] of the same molecule?
A: Its BK is 4%.

Q: How did the BNa [4] turn out when Cn1c(=O)c2c(c3ccccc31)OC(C)(C)CC2 was run?
A: Its BNa is 7%.

Q: And the BK [2]?
A: Its BK is 65%.

Q: What about the BK [5] of the same molecule?
A: Its BK is 48%.

Q: COc1ccc2c(c1)c1oc(C(C)C)c(S(=O)(=O)[O-])c1c(=O)n2C.[Na+] was tested. Which BK [6] did it give?
A: Its BK is 0%.

Q: And the BNa [3]?
A: Its BNa is 0%.

Q: Which results are given for COc1cc2nc3occc3c(OC)c2cc1OC [KOKUSAGININE]?
A: BNa [4]: 0%; BK [2]: 22%; IC50 [7]: 200 µM; IC50 [8]: 49 µM; BK [5]: 51%

Q: What does the source list for CC1(C)Oc2nc3ccccc3c(O)c2CC1SS(=O)(=O)O (configuration not stated)?
A: BK [11]: 0%; BNa [9]: 6%

Q: COc1ccc2c3c(c(=O)n(C)c2c1OC)C=CC(C)(C)O3 was tested. Which BNa [4] did it give?
A: Its BNa is 12%.

Q: What about the BK [2] of the same molecule?
A: Its BK is 55%.

Q: And the BK [12]?
A: The BK was 41%.

Q: With COc1ccc2c(c1)c1c(c(=O)n2C)CC(C(C)(C)O)O1 (configuration not stated) as the molecule, how does the BK [1] read?
A: Its BK is 0%.

Q: What about the BK [2] of the same molecule?
A: The BK was 0%.

Q: What about the BNa [3] of the same molecule?
A: The BNa was 0%.

Q: Which results are given for COc1ccc2c(c1)c1c(c(=O)n2C)C=CC(C)(C)O1?
A: BNa [4]: 12%; BK [6]: 44%; BK [2]: 64%; BNa [3]: 1%; IC50 [7]: 31 µM; IC50 [8]: 10 µM; BK [13]: 88%; BK [12]: 93%

Q: Which results are given for COc1ccc2c(c1)c1c(c(=O)n2C)CCC(C)(C)O1?
A: BK [1]: 57%; BNa [14]: 4%; BK [2]: 39% and 52%; BNa [3]: 3%; IC50 [7]: 42 µM; IC50 [15]: 18 µM; BK [5]: 83%

Q: How did the BK [1] turn out when Cn1c(=O)c2c(c3ccccc31)OC(C)(C)C(O)C2 (configuration not stated) was run?
A: The BK was 4%.

Q: And the BNa [4]?
A: Its BNa is 4%.

Q: What about the BK [2] of the same molecule?
A: The BK was 15%.

Q: How did the BNa [4] turn out when COc1ccc2c(c1)c(=O)c1cc(C(C)C)oc1n2C was run?
A: Its BNa is 1%.

Q: What about the BK [2] of the same molecule?
A: The BK was 33%.

Q: What about the BK [5] of the same molecule?
A: Its BK is 44%.

Q: CC(C)(O)C1Cc2c(O)nc3ccccc3c2O1 (configuration not stated) was tested. Which BNa [4] did it give?
A: Its BNa is 0%.

Q: What about the BK [2] of the same molecule?
A: The BK was 7%.

Q: COc1ccc2c(c1)c(=O)c1c(n2C)OC(C)(C)CC1 was tested. Which BNa [4] did it give?
A: The BNa was 0%.

Q: And the BK [2]?
A: Its BK is 7%.

Q: What about the BK [5] of the same molecule?
A: Its BK is 10%.

Q: Which IC50 [8] does the source give for CCCCC/N=c1\ccn(Cc2ccccc2)c2ccccc12 [CP-339818] here?
A: Its IC50 is 0.23 µM.
